We go through three compounds from PMC5626417 (International Journal of Nanomedicine, 2017).

Ends that are not written are not given here.

The test system of series [1] is HeLa cells. Kind of series: Cytotoxicity of CPP. Type of series: cell-based, Human. The conditions noted are these: MTT, 3 and 24 hours incubation, up to 1,000 μM. The essentials:
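HeLa cells seeded at 5×10^3/well and grown 24 h. Exposed to peptide at 50–1,000 μM for 3 h, washed twice with PBS, then given fresh medium for 24 h. A parallel arm used 100 and 1,000 μM for 24 h. Viability by MTT (3 h, DMSO solubilisation, OD492), expressed as percent of untreated cells.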

In series [2] the test system is L292 cells, HCT cells, A594 cells, Hep-G2 cells, and HSC cells. Description: Cytotoxicity of Rq and Rq/PTX on other cell types. Format: cell-based. The conditions noted are these: 24 hours incubation with 1,000 μM Rq; Figure S2.
For series [3], the system named is HeLa cells. Description: Cellular uptake and distribution by fluorescence / confocal microscopy. The conditions noted are these: 10 and 100 μM, 30 minutes, 37°C, serum-free medium. Format: cell-based, Human. The essentials:
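HeLa cells (4×10^4) on coverslips, 24 h, then FITC-labelled peptide or FITC alone at 10 or 100 μM in serum-free medium, 37°C for 30 min. Washed twice in PBS with heparin to strip surface-bound peptide, fixed in 4% PFA. For widefield imaging, nuclei were DAPI-stained; for intracellular distribution, cells were imaged by confocal microscopy immediately after fixation.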

In series [4] the test system is HeLa cells. Particulars: after 20 hours of incubation with 1 μM (0.854 μg/mL) PTX; cited from earlier work.
Series [5] is described as follows: In vivo plasma concentration and bio-distribution of PTX. On the set-up: species or system BALB/c mice. The conditions noted are these: mice, HPLC. The essentials: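 Female BALB/c mice (4–6 weeks, 18–22 g) carried subcutaneous HeLa xenografts (5×10^6 cells) grown to ~50 mm3. Filtered formulations (100 μL) were dosed daily via tail vein for 2 weeks. Blood and organs (lung, liver, kidney, heart, spleen) were saline-washed, weighed and stored at −20°C. Plasma and homogenates were methanol-precipitated and spun at 12,000 rpm for 10 min; PTX was quantified by C18 HPLC at 227 nm.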

For RRRRQWWQW [Rq], the “cell viability after incubation with Rq” value in the series with HeLa cells [1] is on record as “Nearly all the cells were viable”. Besides, the “cell viability of other cell types after incubation with Rq” value in series [2] is given as “no significant decrease in the cell viability”.

Consider fluorescein isothiocyanate [FITC], for which, in the series on HeLa cells [3], the “green fluorescence in cells (fluorescence microscopy)” value is given as “no fluorescence was observed”.

For `CC(=O)O[C@H]1C(=O)[C@@]2(C)[C@H]([C@H](OC(=O)c3ccccc3)[C@]3(O)C[C@H](OC(=O)[C@H](O)[C@@H](NC(=O)c4ccccc4)c4ccccc4)C(C)=C1C3(C)C)[C@]1(OC(C)=O)CO[C@@H]1C[C@@H]2O` [PTX, paclitaxel], the “intracellular PTX concentration” value with HeLa cells [4] is recorded as 0.206 mg/mL. The “PTX level in tissues (organs)” value in series [5] (after 2 weeks of daily tail vein treatment, tissue homogenate) is “accumulated in liver, kidney, and heart”. Also, the “drop in the PTX concentration in plasma” value in series [5] (tail vein injection, 30 minutes versus 24 hours after injection) was “sharply decreased”.
